How the values were obtained:
[1] = biological target: alligator estrogen receptor alpha (aERα) (Alligator mississippiensis, UniProt Q765N7); assay: Cell-free competitive binding assay with baculovirus-expressed recombinant aERα; parameters: species or system American alligator (Alligator mississippiensis); conditions: IC50 of 17β-estradiol / IC50 of compound × 100
aERα [2] = conditions: read-out: Dissociation constant (Kd) of aERα for E2; recombinant aERα; cited from earlier work
endogenous hERα and hERβ = assay: T47D-KBluc transactivation assay; format: cell-based, human; conditions: T47D-KBluc cells
Summary of the method: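 Stably transfected T47D reporter line (endogenous ERα/ERβ, 3×-ERE-TATA-Luc) was plated at 10,000 cells/well and dosed after overnight culture for 24 h. […] After PBS rinse and lysis, luciferase RLU was read with D-luciferin and converted to log fold induction. One-way ANOVA was applied. There were two independent experiments, four wells per treatment.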

aERα [3] = assay: CV1 transactivation assay with exogenous aERα; format: cell-based, American alligator (Alligator mississippiensis); conditions: CV1 cells

## C[C@]12CC[C@@H]3c4ccc(O)cc4CC[C@H]3[C@@H]1CC[C@@H]2O [17β-Estradiol, reference compound]
[1]
  RBA, Alligator: 100
aERα [2]
  Kd: 440 ± 39 pM
Endogenous hERα and hERβ
  Transcriptional activation of estrogen-dependent reporter: dose dependent transactivation
aERα [3]
  Transcription of estrogen responsive gene with aERα: induced transcription
